Test results from ChEMBL document CHEMBL1124458, “Electrophilic derivatives of purines as irreversible inhibitors of A1 adenosine receptors” (J Med Chem, 1989).
pKi: −log10 of the molar value.

Tests used:
[1] = target: T1, Adenosine receptors; A1 & A2 (Rattus norvegicus) (UniProt P29276+P25099+P30543); experiment: Relative affinities for Adenosine A2 and Adenosine A1 receptors; assay type: protein assay
[2] = target: T2, Adenosine receptor A1 (Rattus norvegicus) (UniProt P25099); experiment: Inhibition of [125I]-APNEA binding to adenosine A1 receptor of rat brain at 50 nM
T2 sequence (whole entry): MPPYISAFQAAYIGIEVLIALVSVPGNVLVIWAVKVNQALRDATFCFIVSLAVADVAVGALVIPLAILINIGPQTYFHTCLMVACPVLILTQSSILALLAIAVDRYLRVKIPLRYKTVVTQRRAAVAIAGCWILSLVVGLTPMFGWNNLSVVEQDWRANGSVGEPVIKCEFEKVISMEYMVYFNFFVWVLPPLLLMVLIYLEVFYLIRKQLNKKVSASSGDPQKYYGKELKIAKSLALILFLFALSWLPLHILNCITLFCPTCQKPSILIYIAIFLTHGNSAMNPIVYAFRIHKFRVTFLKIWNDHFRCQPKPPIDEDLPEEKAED
Outline: (§1)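 Adenosine deaminase-treated rat cerebral cortex membranes were exposed to the ligand for 45 min at 37 °C. They were washed three times, held in buffer with 10⁻⁴ M IBMX for 18 h at 25 °C, washed and re-treated with deaminase. Residual sites were measured by 125I-APNEA saturation (0.1–2.5 nM) against untreated membranes carried through the same procedure.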

[3] = target: T2, Adenosine receptor A1 (Rattus norvegicus); experiment: Percentage inhibition of [125I]APNEA binding to adenosine A1 receptor from rat brain after 45 min incubation at 500 nM; outline: as §1
[4] = target: T2, Adenosine receptor A1 (Rattus norvegicus); experiment: Percentage inhibition of [125I]-APNEA binding to Adenosine A1 receptor from rat brain after 45 min incubation at 50 nM
Outline: (§2)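 Rat cerebral cortex membranes pretreated with adenosine deaminase (0.5 unit/mL, 20 min, 37 °C). Incubated with ligand at the stated concentration for 45 min at 37 °C, then washed three times in Tris/MgCl2/EDTA buffer pH 8.26 with 0.02% Chaps. Then 10⁻⁴ M IBMX for 18 h at 25 °C, washed twice and deaminase-treated again. Untreated membranes went through every step as controls.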

[5] = target: T3, Adenosine A2 receptor (Rattus norvegicus, UniProt P29276+P30543); experiment: Inhibition of [3H]N-ethyladenosine-5'-uronamide binding to Adenosine A2 receptor of rat striatal membrane
[6] = target: T4, Adenosine receptor A1 (Rattus norvegicus, UniProt P25099); experiment: Affinity for adenosine A1 receptor using [3H]N6-(phenylisopropyl)adenosine (R)-[3H]-PIA as a radioligand in rat brain.; assay type: tissue-based
T4 sequence (P25099 whole entry): T2 sequence (whole entry)

[7] = target: T5, Adenosine receptor A1 (Bos taurus, UniProt P28190); experiment: Affinity for Adenosine A1 receptor using [N6-[(3-[125I]-iodo-4-aminophenyl)ethyl]adenosine in calf brain; assay type: tissue-based
T5 sequence (P28190 whole entry): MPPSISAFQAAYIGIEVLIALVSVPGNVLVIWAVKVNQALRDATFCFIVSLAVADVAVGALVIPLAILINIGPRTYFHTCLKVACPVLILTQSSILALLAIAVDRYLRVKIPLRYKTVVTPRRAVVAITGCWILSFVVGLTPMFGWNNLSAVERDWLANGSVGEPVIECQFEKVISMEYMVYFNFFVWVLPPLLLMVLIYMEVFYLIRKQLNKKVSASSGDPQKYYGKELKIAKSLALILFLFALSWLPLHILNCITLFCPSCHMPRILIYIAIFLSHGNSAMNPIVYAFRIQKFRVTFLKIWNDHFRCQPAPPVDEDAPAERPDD
Outline: (§3)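 Bovine cerebral cortex membranes were pretreated with adenosine deaminase (0.5 unit/mL, 20 min, 37 °C). Membranes (40 µg) were incubated with 125I-APNEA and competitor for 1 h at 37 °C. Separation was by dilution in cold Tris-HCl/MgCl2/EDTA buffer, pH 8.26, with 0.02% Chaps, then glass-filter filtration and gamma counting. Nonspecific binding was defined with 10⁻⁵ M (R)-PIA.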

[8] = target: T5, Adenosine receptor A1; experiment: Affinity for Adenosine A1 receptor using [125I]APNEA in calf brain.; outline: as §3
[9] = target: T2, Adenosine receptor A1 (Rattus norvegicus); settings: 5 nM
[10] = target: T2, Adenosine receptor A1 (Rattus norvegicus); settings: 5 nM; remark: listed apart in the source
[11] = target: T4, Adenosine receptor A1; experiment: Affinity for adenosine A1 receptor using [3H]-N6 -(phenylisopropyl)-adenosine (R)-[3H]-PIA in rat brain.; assay type: tissue-based
Outline: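 Rat cerebral cortex membranes were incubated with 1 nM (R)-[3H]PIA and a range of competitor concentrations. Each point was run in triplicate, in at least three separate experiments.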

[12] = target: T3, Adenosine A2 receptor; experiment: Inhibitory affinity for Adenosine A2 receptor using [3H]N-ethyladenosine-5'-uronamide; assay type: protein assay
[13] = target: T1, Adenosine receptors; A1 & A2 (Rattus norvegicus); experiment: Selectivity ratio between Ki for adenosine A2 and A1 receptors; assay type: protein assay
[14] = target: T2, Adenosine receptor A1 (Rattus norvegicus); settings: 50 nM
[15] = target: T2, Adenosine receptor A1 (Rattus norvegicus); experiment: Percentage inhibition of [125I]APNEA binding to Adenosine A1 receptor from rat brain after 45 min incubation at 10 nM; outline: as §2
[16] = target: T2, Adenosine receptor A1 (Rattus norvegicus); experiment: Percentage inhibition of [125I]APNEA binding to adenosine A1 receptor from rat brain after 45 min incubation at 10 nM; outline: as §2
[17] = target: T2, Adenosine receptor A1 (Rattus norvegicus); experiment: Percentage inhibition of [125I]APNEA binding to adenosine A1 receptor from rat brain after 45 min incubation at 1 nM
Outline: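 Rat cerebral cortex membranes, pretreated with adenosine deaminase (0.5 unit/mL, 20 min, 37 °C), incubated with ligand 45 min at 37 °C. Washed three times in Tris/MgCl2/EDTA buffer pH 8.26 with 0.02% Chaps, then 10⁻⁴ M IBMX 18 h at 25 °C to strip reversible ligand. Washed, deaminase-treated again, then 125I-APNEA saturation binding (0.1–2.5 nM; nonspecific 10⁻⁵ M R-PIA). Inhibition is relative to untreated membranes carried through the same steps.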

[18] = target: T2, Adenosine receptor A1 (Rattus norvegicus); experiment: Percentage inhibition of [125I]-APNEA binding to adenosine A1 receptor from rat brain after 45 min incubation at 50 nM; outline: as §1

CCCn1c(=O)c2nc(-c3ccc(OCC(=O)NCCN=C(S)Nc4ccc(N=C=S)cc4)cc3)[nH]c2n(CCC)c1=O
Ratio [1]: 48.6
inhibition [2]: 29%
inhibition [3]: 73%
inhibition [4]: 63%
Ki [5]: 321 nM

CCCn1c(=O)c2nc(-c3ccc(OCC(=O)NCCNC(=O)CCC(=O)ON4C(=O)CCC4=O)cc3)[nH]c2n(CCC)c1=O
inhibition [3]: 0%

CCCn1c(=O)c2nc(-c3ccc(OCC(=O)NCCNC(=O)CCCN4C(=O)C=CC4=O)cc3)[nH]c2n(CCC)c1=O
pKi [6]: 7.42
inhibition [2]: 15%

CCCn1c(=O)c2[nH]c(-c3ccc(OCC(=O)NCCNC(=O)CCCCCCC(=O)ON4C(=O)CCC4=O)cc3)nc2n(CCC)c1=O
pKi [7]: 7.64

O=C(Cc1ccc(NC(=O)Cc2ccc(Nc3ncnc4c3ncn4C3O[C@H](CO)[C@@H](O)[C@H]3O)cc2)cc1)NCCN=C=S (some centres not stated)
pKi [6]: 8.35
pKi [8]: 8.38

O=C(Cc1ccc(NC(=O)Cc2ccc(Nc3ncnc4c3ncn4C3O[C@H](CO)[C@@H](O)[C@H]3O)cc2)cc1)NCC/N=C(\S)Nc1ccc([N+](=O)[O-])cc1 (some centres not stated)
pKi [6]: 8.71

O=C(Cc1ccc(NC(=O)Cc2ccc(Nc3ncnc4c3ncn4C3O[C@H](CO)[C@@H](O)[C@H]3O)cc2)cc1)NCCNC(=S)Nc1ccc(Br)cc1 (some centres not stated)
pKi [6]: 8.92

CCCn1c(=O)c2nc(-c3ccc(OCC(=O)NCCN=C(S)Nc4cccc(N=C=S)c4)cc3)[nH]c2n(CCC)c1=O
Ratio [1]: 144
inhibition [3]: 94%
Ki [5]: 343 nM
inhibition [9]: 49%
inhibition [10]: 67%

Cc1ccc(NC(=S)NCCNC(=O)Cc2ccc(NC(=O)Cc3ccc(Nc4ncnc5c4ncn5C4O[C@H](CO)[C@@H](O)[C@H]4O)cc3)cc2)cc1 (some centres not stated)
pKi [6]: 8.43

CCCn1c(=O)c2nc(-c3ccc(OCC(=O)NCCNC(=O)CNC(=O)CCCN4C(=O)C=CC4=O)cc3)[nH]c2n(CCC)c1=O
inhibition [2]: 9%

CCCn1c(=O)c2[nH]c(-c3ccc(OCC(=O)NCCNC(=O)CNC(=O)CCCN4C(=O)C=CC4=O)cc3)nc2n(CCC)c1=O
pKi [11]: 7.63

O=C(Cc1ccc(NC(=O)Cc2ccc(Nc3ncnc4c3ncn4C3O[C@H](CO)[C@@H](O)[C@H]3O)cc2)cc1)NCCNC(=S)Nc1ccc(N=C=S)cc1 (some centres not stated)
pKi [6]: 9.33

CCCn1c(=O)c2[nH]c(-c3ccc(OCC(=O)NCCNC(=O)Cc4ccc(NC(=S)Nc5ccc(N=C=S)cc5)cc4)cc3)nc2n(CCC)c1=O
pKi [6]: 7.60

CCCn1c(=O)c2nc(-c3ccc(OCC(=O)NCCNC(=O)C/N=C(\S)Nc4ccc(N=C=S)cc4)cc3)[nH]c2n(CCC)c1=O
Ratio [1]: 69
inhibition [2]: 50%
Ki [12]: 472 nM

COc1ccc(NC(=S)NCCNC(=O)Cc2ccc(NC(=O)Cc3ccc(Nc4ncnc5c4ncn5C4O[C@H](CO)[C@@H](O)[C@H]4O)cc3)cc2)cc1 (some centres not stated)
pKi [11]: 8.07

CCCn1c(=O)c2nc(-c3ccc(OCC(=O)NCCN=C(S)Nc4ccc(S(=O)(=O)[O-])cc4)cc3)[nH]c2n(CCC)c1=O.[Na+]
pKi [6]: 6.44
Ki [5]: 1450 nM
Ratio [13]: 3.95

CCCn1c(=O)c2nc(-c3ccc(OCC(=O)NCCNC(=O)CCCCC(C)=O)cc3)[nH]c2n(CCC)c1=O
pKi [8]: 8.21
inhibition [3]: 0%

CCCn1c(=O)c2[nH]c(-c3ccc(OCC(=O)NCCN)cc3)nc2n(CCC)c1=O [XANTHINE AMINE CONGENER]
pKi [7]: 9.52

O=C(Cc1ccc(NC(=O)Cc2ccc(Nc3ncnc4c3ncn4C3O[C@H](CO)[C@@H](O)[C@H]3O)cc2)cc1)NCC/N=C(\S)Nc1ccc(F)cc1 (some centres not stated)
pKi [6]: 8.06

CCCn1c(=O)c2nc(-c3ccc(OCC(=O)NCCNC(=O)Cc4ccc(N/C(S)=N/c5ccc(N=C=S)cc5)cc4)cc3)[nH]c2n(CCC)c1=O
Ratio [1]: 26.2
Ki [5]: 655 nM
inhibition [14]: 20%

CCCn1c(=O)c2[nH]c(-c3ccc(OCC(=O)NCCNC(=S)Nc4ccc(C#N)cc4)cc3)nc2n(CCC)c1=O
pKi [6]: 7.78

O=C(Cc1ccc(NC(=O)Cc2ccc(Nc3ncnc4c3ncn4C3O[C@H](CO)[C@@H](O)[C@H]3O)cc2)cc1)NCCNC(=S)Nc1cccc(N=C=S)c1 (some centres not stated)
pKi [6]: 9.06

CCCn1c(=O)c2nc(-c3ccc(OCC(=O)NCCN=C(S)Nc4ccc(OC)cc4)cc3)[nH]c2n(CCC)c1=O
pKi [6]: 7.48

CCCn1c(=O)c2nc(-c3ccc(OCC(=O)NCCNC(=O)CCCCCCC(=O)ON4C(=O)CCC4=O)cc3)[nH]c2n(CCC)c1=O
inhibition [2]: 32%
Ki [5]: 207 nM

CCCn1c(=O)c2nc(-c3ccc(OCC(=O)ON4C(=O)CCC4=O)cc3)[nH]c2n(CCC)c1=O
inhibition [2]: 10%

CCCn1c(=O)c2nc(-c3ccc(OCC(=O)NCCNC(=O)c4ccc(CBr)cc4)cc3)[nH]c2n(CCC)c1=O
inhibition [2]: 15%

CCCn1c(=O)c2nc(-c3ccc(OCC(=O)NCCNC(=O)CCSSc4ccccn4)cc3)[nH]c2n(CCC)c1=O
inhibition [2]: 3%

O=C(Cc1ccc(NC(=O)Cc2ccc(Nc3ncnc4c3ncn4C3O[C@H](CO)[C@@H](O)[C@H]3O)cc2)cc1)NCCNC(=S)Nc1ccccc1F (some centres not stated)
pKi [6]: 8.17

CCCn1c(=O)c2nc(-c3ccc(OCC(=O)NCCNC(=O)CBr)cc3)[nH]c2n(CCC)c1=O
inhibition [2]: 16%

CCCn1c(=O)c2[nH]c(-c3ccc(OCC(=O)NCCNC(=O)c4ccc(CBr)cc4)cc3)nc2n(CCC)c1=O
pKi [8]: 8.00

O=C(Cc1ccc(NC(=O)Cc2ccc(Nc3ncnc4c3ncn4C3O[C@H](CO)[C@@H](O)[C@H]3O)cc2)cc1)NCC/N=C(\S)Nc1c(F)c(F)c(F)c(F)c1F (some centres not stated)
pKi [11]: 8.79

O=C(Cc1ccc(NC(=O)Cc2ccc(Nc3ncnc4c3ncn4C3O[C@H](CO)[C@@H](O)[C@H]3O)cc2)cc1)NCC/N=C(\S)Nc1ccc(N=C=S)cc1 (some centres not stated)
inhibition [15]: > 80%
inhibition [16]: > 80%
inhibition [17]: 39%
Ki [5]: 191 nM

O=C(CBr)NCCNC(=O)Cc1ccc(NC(=O)Cc2ccc(Nc3ncnc4c3ncn4C3O[C@H](CO)[C@@H](O)[C@H]3O)cc2)cc1 (some centres not stated)
pKi [6]: 8.08
Ratio [1]: 76
inhibition [2]: 38%
Ki [12]: 202 nM

N#Cc1ccc(N/C(S)=N/CCNC(=O)Cc2ccc(NC(=O)Cc3ccc(Nc4ncnc5c4ncn5C4O[C@H](CO)[C@@H](O)[C@H]4O)cc3)cc2)cc1 (some centres not stated)
pKi [11]: 8.58

CCCn1c(=O)c2nc(-c3ccc(OCC(=O)NCCN=C(S)Nc4ccc(F)cc4)cc3)[nH]c2n(CCC)c1=O
pKi [6]: 7.81

CCCn1c(=O)c2nc(-c3ccc(OCC(=O)NCCN=C(S)Nc4ccc([N+](=O)[O-])cc4)cc3)[nH]c2n(CCC)c1=O
pKi [6]: 7.80

O=C(Cc1ccc(Nc2ncnc3c2ncn3C2O[C@H](CO)[C@@H](O)[C@H]2O)cc1)ON1C(=O)CCC1=O (some centres not stated)
pKi [6]: 8.08
inhibition [2]: 21%

CCCn1c(=O)c2nc(-c3ccc(OCC(=O)NCCNS(=O)(=O)c4cccc(S(=O)(=O)Cl)c4)cc3)[nH]c2n(CCC)c1=O
Ratio [1]: 42
inhibition [18]: 23%
Ki [5]: 105 nM

O=C(Cc1ccc(Nc2ncnc3c2ncn3C2O[C@H](CO)[C@@H](O)[C@H]2O)cc1)Nc1ccc(CC(=O)ON2C(=O)CCC2=O)cc1 (some centres not stated)
pKi [6]: 8.02
inhibition [2]: 44%
